Results taken from ChEMBL document CHEMBL1149086, “Antimalarial and antitumor evaluation of novel C-10 non-acetal dimers of 10beta-(2-hydroxyethyl)deoxoartemisinin” (J Med Chem, 2004).

Columns and labels:
Plasmodium falciparum = experiment: In vitro antimalarial activity against Plasmodium falciparum HB3 by [3H]hypoxanthine uptake; type: functional, organism-based
COLO 205 [1] = experiment: inhibition against colon COLO 205 cancer cell line; type: functional; details: Homo sapiens
Jurkat [2] = experiment: Tested for apoptosis in jurkat cells at a concentration of 30 uM of the compound; type: functional, Homo sapiens
Summary of the method: (§1)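 Jurkat cells (>98% viable, <2% background apoptosis) at 1 × 10⁶ cells/mL were exposed to 0–100 μM drug (DMSO) for 24 h at 37 °C in 5% CO₂. Nuclei were stained with 50 μM propidium iodide and 0.1% Triton-X in HBSS for 10 min at 37 °C, then scored as apoptotic by flow cytometry. Triplicate incubations in one experiment, mean ± SD; Kruskal–Wallis test versus DMSO control.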

MOLT-4 = experiment: Concentration of the drug required to achieve 50% cytotoxicity against leukemia MOLT-4 cell line; type: functional; details: Homo sapiens, read-out: LC50 (the source's name)
Jurkat [3] = experiment: Tested for apoptosis in jurkat cells at a concentration of 100 uM of the compound; type: functional, Homo sapiens; summary of the method: as §1
RPMI-8226 [4] = experiment: Concentration required to achieve total growth inhibition against leukemia RPMI-8226 cell line; type: functional; details: Homo sapiens
T47D = experiment: Concentration required to achieve total growth inhibition against breast T-47D cancer cell line; type: functional; details: Homo sapiens
Malme-3M = experiment: Concentration required to achieve total growth inhibition against melanoma MALME-3M cell line; type: functional; details: Homo sapiens
SK-MEL-5 [5] = experiment: Concentration required to achieve total growth inhibition against melanoma SK-MEL-5 cell line; type: functional; details: Homo sapiens
KM12 [6] = experiment: Concentration required to achieve total growth inhibition against colon KM12 cancer cell line; type: functional; details: Homo sapiens
MCF7 [7] = experiment: Concentration of the drug required to achieve 50% cytotoxicity against breast MCF-7 cancer cell line; type: cell-based; details: human
Jurkat [8] = experiment: Tested for apoptosis in jurkat cells at a concentration of 3 uM of the compound; type: functional, Homo sapiens; summary of the method: as §1
Jurkat [9] = experiment: Tested for apoptosis in jurkat cells at a concentration of 0.1 uM of the compound; type: functional, Homo sapiens
Summary of the method: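 Jurkat cells (1 × 10⁶ cells mL⁻¹; >98% viable, <2% background apoptosis) incubated 24 h at 37 °C with compound (0–100 μM range, in DMSO). Nuclei stained with propidium iodide (50 μM) in HBSS with 0.1% Triton-X for 10 min at 37 °C. Apoptotic nuclei measured by flow cytometry. Mean ± SD of triplicate incubations in one experiment; Kruskal–Wallis test against DMSO control.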

UACC-62 [10] = experiment: Concentration required to achieve total growth inhibition against melanoma UACC-62 cell line; type: functional; details: Homo sapiens
SW-620 [11] = experiment: Concentration of the drug required to achieve 50% cytotoxicity against colon SW-620 cancer cell line; type: cell-based; details: human
HL-60 [12] = experiment: Concentration of the drug required to achieve 50% cytotoxicity against leukemia HL-60(TB) cell line; type: functional; details: Homo sapiens, read-out: LC50 (the source's name)
UACC-62 [13] = experiment: Concentration of the drug required to achieve 50% cytotoxicity against melanoma UACC-62 cell line; type: cell-based; details: human
HT-29 [14] = experiment: Concentration required to achieve total growth inhibition against colon HT-29 cancer cell line; type: functional; details: Homo sapiens
K562 = experiment: inhibition against leukemia K-562 cell line; type: functional; details: Homo sapiens
COLO 205 [15] = experiment: Concentration required to achieve total growth inhibition against colon COLO 205 cancer cell line; type: functional; details: Homo sapiens
HL-60 [16] = experiment: Concentration required to achieve total growth inhibition against leukemia HL-60(TB) cell line; type: functional; details: Homo sapiens
NCI/ADR-RES [17] = experiment: Concentration of the drug required to achieve 50% cytotoxicity against breast NCI/ ADR-RES cancer cell line; type: cell-based; details: human
PC-3 = experiment: Concentration required to achieve total growth inhibition against prostate PC-3 cell line; type: functional; details: Homo sapiens
LOX IMVI = experiment: inhibition against melanoma LOX IMVI cell line; type: functional; details: Homo sapiens
NCI/ADR-RES [18] = experiment: Concentration required to achieve total growth inhibition against breast NCI/ ADR-RES cancer cell line; type: functional; details: Homo sapiens
SW-620 [19] = experiment: Concentration required to achieve total growth inhibition against colon SW-620 cancer cell line; type: functional; details: Homo sapiens
HT-29 [20] = experiment: Concentration of the drug required to achieve 50% cytotoxicity against colon HT-29 cancer cell line; type: functional; details: Homo sapiens, read-out: LC50 (the source's name)
Jurkat [21] = experiment: Tested for apoptosis in jurkat cells at a concentration of 1 uM of the compound; type: functional, Homo sapiens; summary of the method: as §1
COLO 205 [22] = experiment: Concentration of the drug required to achieve 50% cytotoxicity against colon COLO 205 cancer cell line; type: functional; details: Homo sapiens, read-out: LC50 (the source's name)
SK-MEL-5 [23] = experiment: inhibition against melanoma SK-MEL-5 cell line; type: functional; details: Homo sapiens
KM12 [24] = experiment: Concentration of the drug required to achieve 50% cytotoxicity against colon KM12 cancer cell line; type: functional; details: Homo sapiens, read-out: LC50 (the source's name)
MCF7 [25] = experiment: Concentration required to achieve total growth inhibition against breast MCF-7 cancer cell line; type: functional; details: Homo sapiens
Jurkat [26] = experiment: Tested for apoptosis in jurkat cells at a concentration of 10 uM of the compound; type: functional, Homo sapiens; summary of the method: as §1
RPMI-8226 [27] = experiment: inhibition against leukemia RPMI-8226 cell line; type: functional; details: Homo sapiens
Jurkat [28] = experiment: Inhibitory concentration against jurkat cells; type: functional, cell-based; details: Homo sapiens
Summary of the method: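 HL60 (2.5 × 10⁴/well) or Jurkat (1 × 10⁵/well) in RPMI-1640 with 10% FBS and 1% L-glutamine, 5% CO2, 37 °C. Exposed to 10⁻¹⁰–10⁻⁴ M for 72 h, final DMSO below 0.5% v/v. [3H]-thymidine (0.5 μCi) added for the final 24 h. Incorporation counted by β-scintillation.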

CCRF-CEM = experiment: inhibition against leukemia CCRF-CEM cell line; type: functional; details: Homo sapiens

## C[C@H]1[C@@H](CCOP(=O)(OCC[C@H]2O[C@@H]3OC4(C)CC[C@H]5[C@H](C)CC[C@@H]([C@H]2C)[C@@]35OO4)Oc2ccccc2)O[C@@H]2OC3(C)CC[C@H]4[C@H](C)CC[C@@H]1[C@@]24OO3 (single isomer, unassigned)
Plasmodium falciparum
  IC50: 0.00018 µM
COLO 205 [1]
  GI50: < 0.01 µM
Jurkat [2]
  Activity: 17.3%
MOLT-4
  CC50: > 100 µM
Jurkat [3]
  Activity: 20.1%
RPMI-8226 [4]
  TGI: 0.01 µM
T47D
  TGI: < 10 µM
Malme-3M
  TGI: 30.8 µM
SK-MEL-5 [5]
  TGI: 2.25 µM
KM12 [6]
  TGI: 17.9 µM
MCF7 [7]
  LC50: > 100 µM
Jurkat [8]
  Activity: 8.7%
Jurkat [9]
  Activity: 8.7%
UACC-62 [10]
  TGI: 21.8 µM
SW-620 [11]
  LC50: > 100 µM
HL-60 [12]
  CC50: > 100 µM
UACC-62 [13]
  LC50: > 100 µM
HT-29 [14]
  TGI: 23.2 µM
K562
  GI50: < 0.01 µM
COLO 205 [15]
  TGI: 0.17 µM
HL-60 [16]
  TGI: 2.23 µM
NCI/ADR-RES [17]
  LC50: > 100 µM
PC-3
  TGI: 65.5 µM
LOX IMVI
  GI50: 0.0191 µM
NCI/ADR-RES [18]
  TGI: 45.2 µM
SW-620 [19]
  TGI: 100 µM
HT-29 [20]
  CC50: > 100 µM
Jurkat [21]
  Activity: 8.9%
COLO 205 [22]
  CC50: > 100 µM
SK-MEL-5 [23]
  GI50: 0.013 µM
KM12 [24]
  CC50: > 100 µM
MCF7 [25]
  TGI: > 100 µM
Jurkat [26]
  Activity: 11.2%
RPMI-8226 [27]
  GI50: < 0.01 µM
Jurkat [28]
  IC50: 13.2 µM
CCRF-CEM
  GI50: 0.0259 µM
